Source: PubChem
Sampled rows, rich in hits. Any-hit rate of the full collection: about 5.7%.
CSC inhib: cancer stem cell viability inhibitors, primary screen, luminescence. inhibition, % at 7.5 µM. cancer stem cell-like cells viability. 300,000 compounds, 1.1% hits; in the data active means inhibition above about 75%; tested in HMLE shEcad cells
SKKanGAS inh: S. pyogenes SKKanGAS growth inhibitors in kanamycin, primary screen, streptokinase expression inhibitor project, SKKanGAS strain, BacTiter-Glo luminescence. 6 h. inhibition, % at 7.5 µM. 300,000 compounds, 1.3% hits;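 active means mean replicate score, as percent of positive control median, at least 50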;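 further: strain carries kanamycin resistance gene driven by streptokinase promoter and grows in 40 µg/ml kanamycin; loss of luminescence reflects streptokinase promoter inhibition or plain growth inhibition; 0% = median of DMSO wells and 100% = positive control at its reference dose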
Calb FLC: C. albicans growth inhibition with fluconazole, primary screen, CaCi-2 strain, Alamar Blue fluorescence | C. albicans CaCi-2 (fluconazole-resistant clinical isolate) + fluconazole, 48 h | 300,000 compounds, 0.57% hits | growth inhibition, % (no concentration beside the values) | AID 1979, 2009;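 active means growth inhibition above about 58% in most replicates, limit read from the data, passing the limit was not always enough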;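 further: all wells also contain fluconazole at 8 µg/ml as a sub-toxic cotreatment; 0% = median of DMSO wells and 100% = median of geldanamycin control wells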
T cruzi inh: inhibitors of intracellular T. cruzi growth, primary screen, luminescence, NIH3T3 host cells; T. cruzi beta-gal in NIH3T3, 90 h; 300,000 compounds, 1.4% hits; inhibition, % (concentration not given with the values);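 active means mean inhibition across valid replicates above about 55%, limit read from the data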;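 further: signal also drops with host cell toxicity which is not excluded here; 0% = plate median of DMSO wells and 100% = zero luminescence signal; higher percent means less beta-gal luminescence so fewer parasites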
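Test system: β-gal T. cruzi (Tulahuen C4) inside NIH/3T3 cells / Quantity: 5,000 cells/well / Measured by: luminescence from GalScreen with 0.05% NP40, read after 60 min / Medium: DMEM plus 2% FBS / Measure: parasite load inhibition, % / Reagent: Tulahuen C4 trypomastigotes, 5000/well / Schedule: co-culture of at least 90 h after 3 h attachment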
Beta apoptosis: inhibitors of cytokine-induced beta cell apoptosis, primary screen, luminescence; INS-1E cytokine-induced death, ATP luminescence, 48 h; percent of positive-control rescue, neutral wells zero; protection from apoptosis, % (test concentration not listed); 300,000 compounds, 0.8% hits;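 active means Every replicate reaches about 75%, or at least half do and their mean reaches it too, limit read from the data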;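 further: 0% = cytokine-treated negative control wells and 100% = positive control rescue; higher means more ATP so stronger rescue from cytokine killing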
Mdm2 MdmX PPI: inhibitors of human Mdm2-MdmX association, primary screen, cell-based, luminescence, split luciferase, SaOS-2, uHTS; inhibition, % at 8 µM; 330,000 compounds, 3% hits; Protein Mdm4 (Homo sapiens) + E3 ubiquitin-protein ligase Mdm2 (Homo sapiens), …; SaOS-2 split-luciferase Mdm2/MdmX complementation;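 active means inhibition of at least 50% at 8 µM in the primary screen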
Mdm2 MdmX conf: Mdm2-MdmX complex disruptors, retested hits, confirmation, luminescence, single concentration; shares compounds with Mdm2 MdmX PPI; Mdm2-MdmX binding, luminescent assay; inhibition, % at 8 µM; 10,000 compounds, 55% hits; AID 489028, 2010; in the data active means inhibition above about 40%
Full FLuc ctr: full-length luciferase signal inhibition, confirmation, counter-screen for Mdm2/MdmX interaction inhibitor project, cell-based, single concentration, SaOS-2 | shares compounds with Mdm2 MdmX PPI | SaOS-2 full-length luciferase counterscreen, luminescence | inhibition, % at 8 µM | 6,200 compounds, 77% hits;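 active means mean inhibition at 8 µM reaching about 37%, which flags the compound as non-specific, limit read from the data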;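 further: p53-null SaOS-2 cells with luciferase driven by a doxycycline-inducible promoter; compound on cells about two nights before reading with doxycycline added after day one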
* marks the source's active call; other numbers are inactive results.

Results for Cn1c(N)c(C(=O)Nc2ccccc2F)sc1=S ?
CSC inhib: -10.4; SKKanGAS inh: -2.6; Calb FLC: 0.1; Beta apoptosis: -1.4; Mdm2 MdmX PPI: 12.1

How did Cc1cccc(OCc2nnc(SCC(=O)N3CCCCC3)o2)c1 do in these assays?
CSC inhib: -21.7; SKKanGAS inh: -6.8; Calb FLC: 4.3; T cruzi inh: 3.6; Beta apoptosis: -0.8; Mdm2 MdmX PPI: 15.9

Results for Cc1cc(OCC(=O)Nc2ccccn2)c2c(C)c(C)c(=O)oc2c1 ?
CSC inhib: -7.2; SKKanGAS inh: 0.9; Calb FLC: -6.6; T cruzi inh: -6.6; Beta apoptosis: -0.1; Mdm2 MdmX PPI: 52.4*; Mdm2 MdmX conf: -4.5

What do the screens show for `CCOc1cc(/C=N/N=C/c2ccc(O)c(OCC)c2)ccc1O`?
CSC inhib: -7.6; SKKanGAS inh: 2.4; Calb FLC: -1.8; T cruzi inh: -4.8; Beta apoptosis: -8.9; Mdm2 MdmX PPI: 20.4

Results for Nc1ncnc(NCc2ccc(F)cc2)c1[N+](=O)[O-] ?
CSC inhib: -14.9; SKKanGAS inh: -3.3; Calb FLC: 1.8; T cruzi inh: -11.3; Beta apoptosis: -24.4; Mdm2 MdmX PPI: 68.6*; Mdm2 MdmX conf: 61.5*; Full FLuc ctr: 27.0

How did CC(=O)Nc1ccc(Oc2sc(C(=O)c3ccccc3)c(N)c2C#N)cc1 do in these assays?
CSC inhib: 35.0; SKKanGAS inh: -8.9; Calb FLC: 4.8; T cruzi inh: 4.2; Beta apoptosis: -36.8; Mdm2 MdmX PPI: 61.5*; Mdm2 MdmX conf: 29.1; Full FLuc ctr: 78.1*

Results for CCOc1cc(CNCc2ccccc2)ccc1OCc1ccc(Cl)cc1 ?
CSC inhib: 28.5; SKKanGAS inh: 6.7; Calb FLC: -30.8; T cruzi inh: 55.3*; Beta apoptosis: 41.0; Mdm2 MdmX PPI: 55.0*; Mdm2 MdmX conf: 22.2

What do the screens show for `CCn1cc(C(=O)N2CCCC(CO)(Cc3ccccc3C)C2)cn1` (stereo not drawn)?
CSC inhib: -7.7; SKKanGAS inh: -3.2; Calb FLC: -0.3; T cruzi inh: 2.9; Beta apoptosis: -5.8; Mdm2 MdmX PPI: 4.9

What do the screens show for `O=C(Nc1cccc(-c2nc3ccccc3o2)c1)c1ccc(N2C(=O)C3C4C=CC(C4)C3C2=O)cc1` (stereo not drawn)?
CSC inhib: -1.7; SKKanGAS inh: 13.5; Calb FLC: 7.0; T cruzi inh: 20.3; Beta apoptosis: 4.3; Mdm2 MdmX PPI: 58.8*; Mdm2 MdmX conf: 21.4

Results for O=C(CNc1ccc2ccccc2c1)N/N=C/C=C/c1cccc([N+](=O)[O-])c1 ?
CSC inhib: 28.1; SKKanGAS inh: 10.4; Calb FLC: 10.7; T cruzi inh: -21.2; Beta apoptosis: -6.3; Mdm2 MdmX PPI: 82.4*; Mdm2 MdmX conf: 11.9

How did CS(=O)(=O)N(CC(=O)O)c1cc(C(F)(F)F)ccc1Cl do in these assays?
CSC inhib: -12.9; Beta apoptosis: -10.1; Mdm2 MdmX PPI: 18.6

Results for CCN(CC)CCNc1ncnc2c1sc1nc(N3CCOCC3)c3c(c12)CCCC3 ?
CSC inhib: -0.2; SKKanGAS inh: 1.3; Calb FLC: -1.0; T cruzi inh: 25.6; Beta apoptosis: 11.6; Mdm2 MdmX PPI: 70.6*; Mdm2 MdmX conf: 36.4; Full FLuc ctr: 64.8*

How did CCOc1ccc(C2NCCc3cc(OC)c(OC)cc32)cc1OC (stereo not drawn) do in these assays?
CSC inhib: -1.9; SKKanGAS inh: -5.3; Calb FLC: -13.6; T cruzi inh: 29.3; Beta apoptosis: 9.8; Mdm2 MdmX PPI: 33.0

What do the screens show for `COc1cccc(/C=N/NC(=O)c2cc(-c3ccccn3)nc3ccccc23)c1O`?
CSC inhib: 16.9; Beta apoptosis: 92.9*; Mdm2 MdmX PPI: 75.5*; Mdm2 MdmX conf: 60.0*; Full FLuc ctr: 40.0*

How did CC(C)CNC(=O)C(=O)Nc1cc2c3c(c1)C(C)C(=O)N3CCC2 (stereo not drawn) do in these assays?
CSC inhib: 9.2; SKKanGAS inh: -3.1; Calb FLC: 25.1; T cruzi inh: 1.4; Beta apoptosis: 1.9; Mdm2 MdmX PPI: -0.5

How did CCc1cccc(NC(=O)C2CCN(S(=O)(=O)c3ccc4c(c3)NC(=O)CO4)CC2)c1 do in these assays?
CSC inhib: -14.3; SKKanGAS inh: -10.0; Calb FLC: -13.7; T cruzi inh: 4.3; Beta apoptosis: 1.8; Mdm2 MdmX PPI: -2.4

Results for CC(=O)N1N=C(c2cccc([N+](=O)[O-])c2)OC1c1ccc(Br)cc1 (stereo not drawn) ?
CSC inhib: -12.8; SKKanGAS inh: -11.1; Calb FLC: -8.5; T cruzi inh: -3.6; Beta apoptosis: -4.0; Mdm2 MdmX PPI: 32.2

What do the screens show for `N#C/C(=C(/O)COC(=O)CCC1CCCCC1)c1nc2ccccc2[nH]1`?
SKKanGAS inh: 18.5; Calb FLC: 3.4; T cruzi inh: -6.2; Beta apoptosis: 0.6; Mdm2 MdmX PPI: 66.3*; Mdm2 MdmX conf: 5.5

What do the screens show for `Cc1cc(C)n(-c2nc(NCCN(C)C)c3c4c(sc3n2)CCCC4)n1`?
CSC inhib: 53.4; SKKanGAS inh: 16.5; Calb FLC: 79.7*; T cruzi inh: 50.3; Beta apoptosis: 111.6*; Mdm2 MdmX PPI: 99.7*; Mdm2 MdmX conf: 88.8*; Full FLuc ctr: 21.3

Results for COc1ccc(N2CCN(CCCn3c(=S)[nH]c4ccccc4c3=O)CC2)cc1 ?
CSC inhib: 32.9; SKKanGAS inh: 2.3; Calb FLC: 8.5; T cruzi inh: inconclusive; Beta apoptosis: 8.0; Mdm2 MdmX PPI: 86.4*; Mdm2 MdmX conf: 66.9*; Full FLuc ctr: 47.0*

What do the screens show for `NC(=O)c1ccc(CN2CCc3ccccc3C2)cc1`?
CSC inhib: 5.6; SKKanGAS inh: 7.8; Calb FLC: 0.9; T cruzi inh: -3.5; Mdm2 MdmX PPI: -1.9

What do the screens show for `CC(C)(C)c1ccc(C(O)CCCN2CCC(C(O)(c3ccccc3)c3ccccc3)CC2)cc1` (stereo not drawn)?
CSC inhib: 9.6; SKKanGAS inh: 9.5; T cruzi inh: 26.2; Beta apoptosis: inconclusive; Mdm2 MdmX PPI: 99.2*; Mdm2 MdmX conf: 88.2*; Full FLuc ctr: 41.8*

Results for CC(=O)c1cccc(NC(=O)C(C)OC(=O)c2ccc(-n3cnnn3)cc2)c1 (stereo not drawn) ?
Mdm2 MdmX PPI: 17.2
